Source: ChEMBL document CHEMBL1122513, “Synthesis and antiviral activity of carbocyclic analogues of 2'-deoxyribofuranosides of 2-amino-6-substituted-purines and of 2-amino-6-substituted-8-azapurines” (J Med Chem, 1984)
In brackets after ≈: the same amount, converted by molar mass. Several values for one entry are separate records, joined by “and”; a condition that tells them apart may be missing. Identical values can stand only once.

Tests used:
Human alphaherpesvirus 1 [1] = assay: In vitro antiviral activity in secondary cultures of rabbit kidney cells infected with HSV type 1 strain HF; assay type: functional
Vaccinia virus = assay: In vitro for antiviral activity in secondary cultures of rabbit kidney cells infected with vaccinia virus; assay type: functional, Orthopoxvirus vaccinia
Human alphaherpesvirus 2 [2] = assay: Concentration required to inhibit HSV type 2 strain MS induced cytopathogenic affects by 50%; assay type: functional
Procedure, shortened: (§1)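 Inhibition of cytopathogenic effect caused by HSV-1 strain 377 or HSV-2 strain MS, replicating in secondary rabbit kidney cell cultures or in Vero cells. MIC₅₀ is the concentration giving 50% inhibition of virus-induced CPE. Ranges are pooled from several tests in either host cell type.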

Human alphaherpesvirus 1 [3] = assay: In vitro antiviral activity in secondary cultures of rabbit kidney cells infected with HSV type 1 strain 377; assay type: functional
Procedure, shortened: (§2)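 Scored as a virus rating (VR) from inhibition of CPE caused by HSV-1 strain 377 or HSV-2 strain MS in secondary rabbit kidney cultures or Vero cells. VR ≥1.0 means definite activity, 0.5-0.9 marginal to moderate, and <0.5 usually none. Ranges are pooled from several tests.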

Human alphaherpesvirus 1 [4] = assay: Concentration required to inhibit HSV type 1 strain 377 induced cytopathogenic affects by 50%; assay type: functional; procedure, shortened: as §1
Mus musculus [5] = assay: Antineoplastic activity of compound in mice inoculated with 10e 5 L1210 leukemia cells was measured as T/C after ip administration of 100 […]; assay type: functional
Procedure, shortened: (§3)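 L1210 leukemia, 10⁵ cells inoculated intraperitoneally into mice on day 0, following NCI protocols. Compound given intraperitoneally as a solution or suspension once daily on days 1-9. T/C % compares lifespan of treated mice with untreated leukemic control mice.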

Human alphaherpesvirus 2 [6] = assay: In vitro antiviral activity in secondary cultures of rabbit kidney cells infected with HSV type 2 strain MS; assay type: functional; procedure, shortened: as §2
L1210 [7] = assay: Antineoplastic activity of compound in mice inoculated with 10e 5 L1210 leukemia cells was measured as weight change after ip administration of 100 […]; assay type: functional, Mus musculus
Procedure, shortened: (§4)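 Mice received 10⁵ L1210 leukemia cells ip on day 0, then compound ip as a solution or suspension q.d. days 1-9, following NCI protocols. Weight-change difference is the mean weight change of treated mice minus that of untreated leukemic controls, both measured on day 5.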

[8] = Compound was evaluated for cytotoxicity to KB cells (derived from human epidermoid carcinoma); assay type: cell-based; details: read-out: ED50 (the source's name)
Procedure, shortened: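 KB cells grown in culture and tested under the National Cancer Institute cytotoxicity protocol. The value is reported as ED50 in mcg/mL.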

Mus musculus [9] = assay: Antineoplastic activity of compound in mice inoculated with 10e 5 L1210 leukemia cells was measured as T/C after ip administration of 200 […]; assay type: functional; procedure, shortened: as §3
Mus musculus [10] = assay: Antineoplastic activity of compound in mice inoculated with 10e 5 L1210 leukemia cells was measured as T/C after ip administration of 25 […]; assay type: functional; procedure, shortened: as §3
L1210 [11] = assay: Antineoplastic activity of compound in mice inoculated with 10e 5 L1210 leukemia cells was measured as weight change after ip administration of 50 […]; assay type: functional, Mus musculus; procedure, shortened: as §4
L1210 [12] = assay: Antineoplastic activity of compound in mice inoculated with 10e 5 L1210 leukemia cells was measured as weight change after ip administration of 25 […]; assay type: functional, Mus musculus; procedure, shortened: as §4
Mus musculus [13] = assay: Antineoplastic activity of compound in mice inoculated with 10e 5 L1210 leukemia cells was measured as T/C after ip administration of 50 […]; assay type: functional; procedure, shortened: as §3
L1210 [14] = assay: Antineoplastic activity of compound in mice inoculated with 10e 5 L1210 leukemia cells was measured as weight change after ip administration of 200 […]; assay type: functional, Mus musculus; procedure, shortened: as §4
Mus musculus [15] = assay: Antineoplastic activity of compound in mice inoculated with 10e 5 L1210 leukemia cells was measured as T/C after ip administration of 200 mg/kg; assay type: functional; details: route intraperitoneal; procedure, shortened: as §3
L1210 [16] = assay: Antineoplastic activity of compound in mice inoculated with 10e 5 L1210 leukemia cells was measured as weight change after ip administration of 200 mg/kg; assay type: functional, Mus musculus; details: route intraperitoneal; procedure, shortened: as §4
Mus musculus [17] = assay: Antineoplastic activity of compound in mice inoculated with 10e 5 L1210 leukemia cells was measured as T/C after ip administration of 100 mg/kg; assay type: functional; details: route intraperitoneal; procedure, shortened: as §3
L1210 [18] = assay: Antineoplastic activity of compound in mice inoculated with 10e 5 L1210 leukemia cells was measured as weight change after ip administration of 100 mg/kg; assay type: functional, Mus musculus; details: route intraperitoneal; procedure, shortened: as §4
L1210 [19] = assay: Antineoplastic activity of compound in mice inoculated with 10e 5 L1210 leukemia cells was measured as weight change after ip administration of 50 mg/kg; assay type: functional, Mus musculus; details: route intraperitoneal; procedure, shortened: as §4
Mus musculus [20] = assay: Antineoplastic activity of compound in mice inoculated with 10e 5 L1210 leukemia cells was measured as T/C after ip administration of 50 mg/kg; assay type: functional; details: route intraperitoneal; procedure, shortened: as §3
Human alphaherpesvirus 1 [21] = assay: In vitro antiviral activity in secondary cultures of rabbit kidney cells against HSV type 1 strain 377; assay type: functional; procedure, shortened: as §2
Human alphaherpesvirus 1 [22] = assay: Concentration required to inhibit HSV type 1 strain HF induced cytopathogenic affects by 50%; assay type: functional
Human alphaherpesvirus 2 [23] = assay: Concentration required to inhibit HSV type 2 strain MS induced cytopathogenic affects by 50%; 6.4-30; assay type: functional; procedure, shortened: as §1
Human alphaherpesvirus 1 [24] = assay: In vitro antiviral activity in secondary cultures of rabbit kidney cells against HSV type 1 strain 377; 2.5-3.1; assay type: functional; procedure, shortened: as §2
Human alphaherpesvirus 1 [25] = assay: Concentration required to inhibit HSV type 1 strain 377 induced cytopathogenic affects by 50%; 6.4-9.8; assay type: functional; procedure, shortened: as §1
Human alphaherpesvirus 2 [26] = assay: In vitro antiviral activity in secondary cultures of rabbit kidney cells against HSV type 2 strain MS; 1.6-2.3; assay type: functional; procedure, shortened: as §2
[27] = Human alphaherpesvirus 1, read-out: MIC50

Compound | MIC50 (Human alphaherpesvirus 2 [2]) [µg/mL] | Virus rating (Human alphaherpesvirus 1 [3]) | MIC50 (Human alphaherpesvirus 1 [4]; [27]) [µg/mL] | T/C (Mus musculus [5]) [%] | Virus rating (Human alphaherpesvirus 2 [6]) | Weight change (L1210 [7]) [g] | CC50 [8] [µg/mL] | other results
Nc1ncnc2c1ncn2[C@@H]1C[C@H](CO)[C@@H](O)[C@@H]1O |  |  |  |  |  |  |  | Virus rating (Human alphaherpesvirus 1 [1]): 2.2 and 3.5; Virus rating (Vaccinia virus): 1.5 and 1.7
Nc1nc(O)c2ncn([C@@H]3C[C@H](CO)[C@@H](O)C3)c2n1 | 0.8 (≈ 3.02 µM) | >=4.6 | < 0.3 | 96 | 3.7 | -3.7 | 95 (≈ 358 µM) | 
Nc1nc(Cl)c2nnn(C3CC(O)C(CO)C3)c2n1 (stereo unspecified) | 23 (≈ 80.8 µM) | 5 and 4.5 | < 1 | 100 | 1.9 | -3.4 | 10 (≈ 35.1 µM) | T/C (Mus musculus [9]): 78%; T/C (Mus musculus [10]): 118%; Weight change (L1210 [11]): -1.5 g; MIC50 (Human alphaherpesvirus 1 [4]): 1.6 µg/mL (≈ 5.62 µM); Weight change (L1210 [12]): -1 g; T/C (Mus musculus [13]): 105%; Weight change (L1210 [14]): -4.4 g
Nc1nc(N)c2nnn(C3CC(O)C(CO)C3)c2n1 (stereo unspecified) | 10 (≈ 37.7 µM) | 4 and 4.4 | < 3.2 |  | 2.3 |  | > 100 | T/C (Mus musculus [15]): 92%; MIC50 (Human alphaherpesvirus 1 [4]): 2 µg/mL (≈ 7.54 µM); Weight change (L1210 [16]): -1.1 g; T/C (Mus musculus [17]): 96%; Weight change (L1210 [18]): -0.7 g
Nc1nc(N)c2ncn(C3CC(O)C(CO)C3)c2n1 (stereo unspecified) | 2.4 (≈ 9.08 µM) | 4.5 | 0.6 (≈ 2.27 µM) |  | 2.9 |  | > 100 | Weight change (L1210 [19]): -2.8 g; T/C (Mus musculus [20]): 104%; T/C (Mus musculus [15]): 79%; Virus rating (Human alphaherpesvirus 1 [21]): 4.7; MIC50 (Human alphaherpesvirus 1 [4]): 0.3 µg/mL (≈ 1.14 µM); Weight change (L1210 [16]): -5.5 g
Nc1nc(S)c2ncn(C3CC(O)C(CO)C3)c2n1 (stereo unspecified) | 32 (≈ 114 µM) | 4.9 | < 3.2 | 91 | 1.7 | -0.2 | > 100 | T/C (Mus musculus [9]): 108%; Weight change (L1210 [14]): 0.5 g
Cc1cn(C2CC(CO)C(O)C2O)c(=O)[nH]c1=O (stereo unspecified) | 7 (≈ 27.3 µM) | 5.4 | 0.8 (≈ 3.12 µM) |  | 3.2 |  |  | 
Nc1nc(Cl)c2ncn(C3CC(O)C(CO)C3)c2n1 (stereo unspecified) | 37 (≈ 130 µM) | 1.9 | 8.1 (≈ 28.5 µM) | 106 | 2 | -1 | 62 (≈ 219 µM) | T/C (Mus musculus [9]): 106%; Weight change (L1210 [14]): -2.2 g
OCC1CC(n2nnc3c(O)ncnc32)C(O)C1O (stereo unspecified) |  |  |  |  |  |  |  | Virus rating (Human alphaherpesvirus 1 [1]): 1.5; MIC50 (Human alphaherpesvirus 1 [22]; [27]): 298 µg/mL (≈ 1120 µM); Virus rating (Vaccinia virus): 1.2
Nc1nc(O)c2nnn(C3CC(O)C(CO)C3)c2n1 (stereo unspecified) | 6.9 (≈ 25.9 µM) | 4.2 | 0.6 (≈ 2.25 µM) | 100 | 2.1 | -2.4 | > 100 | T/C (Mus musculus [9]): 104%; Weight change (L1210 [14]): -3.2 g
OCC1CC(n2cnc3c(O)ncnc32)C(O)C1O (stereo unspecified) |  |  |  |  |  |  |  | Virus rating (Human alphaherpesvirus 1 [1]): 2.1; MIC50 (Human alphaherpesvirus 1 [22]; [27]): 97 µg/mL (≈ 364 µM); Virus rating (Vaccinia virus): 1.9
Nc1ccn([C@@H]2C[C@H](CO)[C@@H](O)[C@H]2O)c(=O)n1 (stereo in doubt; form 1) |  |  |  |  |  |  |  | MIC50 (Human alphaherpesvirus 1 [22]): 93 µg/mL and <32 µg/mL
Nc1ccn([C@@H]2C[C@H](CO)[C@@H](O)[C@H]2O)c(=O)n1 (stereo in doubt; form 2) | 2.4 (≈ 9.95 µM) |  |  |  | 3.2 |  |  | Virus rating (Human alphaherpesvirus 1 [1]): 0.8; MIC50 (Human alphaherpesvirus 1 [22]): 68 µg/mL (≈ 282 µM); Virus rating (Vaccinia virus): 0.9
Nc1ncnc2c1ncn2[C@@H]1O[C@H](CO)[C@@H](O)[C@@H]1O [VIDARABINE] |  |  |  |  |  |  |  | MIC50 (Human alphaherpesvirus 2 [23]): 6.4 µg/mL (≈ 23.9 µM); Virus rating (Human alphaherpesvirus 1 [24]): 2.5; MIC50 (Human alphaherpesvirus 1 [25]): 6.4 µg/mL (≈ 23.9 µM); Virus rating (Human alphaherpesvirus 2 [26]): 1.6
